# ChEMBL document CHEMBL1136089, “Synthesis and in vitro activity of new methylenepiperidinyl and methylenepyrrolidinyl oxazolidinone antibacterial agents” (Bioorg Med Chem Lett, 2003)
# Columns and labels:
# Streptococcus pyogenes [1] = assay: In vitro antibacterial activity against Streptococcus pyogenes ATTCC8668
# [2] = test system: Staphylococcus epidermidis; assay: In vitro antibacterial activity against Staphylococcus epidermis ATCC 1228; format: functional
# Summary of the method: (§1)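 MIC by agar dilution on Mueller–Hinton agar, inoculum 10⁴ CFU/spot. Reported in μg/mL.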
# Staphylococcus aureus [3] = assay: In vitro antibacterial activity against ciprofloxacin-resistant Staphylococcus aureus (CRSA); format: functional
# Enterococcus faecalis [4] = assay: In vitro antibacterial activity against Enterococcus faecalis C6291 (E. f. 1); format: functional
# Summary of the method: as §1
# Staphylococcus aureus [5] = assay: In vitro antibacterial activity against methicillin-resistant Staphylococcus aureus (MRSA); format: functional
# Staphylococcus aureus [6] = assay: In vitro antibacterial against methicillin-susceptible Staphylococcus aureus (MSSA); format: functional
# Enterococcus faecium = assay: In vitro antibacterial activity against vancomycin-resistant Enterococcus faecium C6487
# Streptococcus pyogenes [7] = assay: In vitro antibacterial activity against Streptococcus pyogenes C6003
# Staphylococcus aureus [8] = assay: In vitro antibacterial activity against Staphylococcus aureus; format: functional
# Enterococcus faecalis [9] = assay: In vitro antibacterial activity against Enterococcus faecalis C6301 (E. f. 1); format: functional
# Summary of the method: as §1
# [10] = test system: Staphylococcus epidermidis; assay: In vitro antibacterial activity against Staphylococcus epidermis C2235; format: functional
# Summary of the method: as §1
SMILES,MIC (Streptococcus pyogenes [1]) [µg/mL],MIC [2] [µg/mL],MIC (Staphylococcus aureus [3]) [µg/mL],MIC (Enterococcus faecalis [4]) [µg/mL],MIC (Staphylococcus aureus [5]) [µg/mL],MIC (Staphylococcus aureus [6]) [µg/mL],MIC (Enterococcus faecium) [µg/mL],MIC (Streptococcus pyogenes [7]) [µg/mL],MIC (Staphylococcus aureus [8]) [µg/mL],MIC (Enterococcus faecalis [9]) [µg/mL],MIC [10] [µg/mL]
CC(=O)NC[C@H]1CN(c2ccc(N3CCC(=Cc4cc(-c5csnc5C)no4)CC3)c(F)c2)C(=O)O1,2,2,8,8,8,16,4,8,16,8,4
CC(=O)NC[C@H]1CN(c2ccc(N3CC/C(=C(\C)C#N)C3)c(F)c2)C(=O)O1,–,1,1,–,–,–,2,–,1,4,1
CCOC(=O)C(Cl)=C1CCN(c2ccc(N3C[C@H](CNC(C)=O)OC3=O)cc2F)CC1,2,2,16,4,16,8,4,8,32,2,4
CCOC(=O)/C(C#N)=C1/CCN(c2ccc(N3C[C@H](CNC(C)=O)OC3=O)cc2F)C1,–,8,16,–,–,–,16,–,16,32,8
CC(=O)NC[C@H]1CN(c2ccc(N3CCC(=CC(C)O)CC3)c(F)c2)C(=O)O1 (some centres not stated),2,2,8,8,4,16,4,8,8,4,4
CCOC(=O)C(C#N)=C1CCN(c2ccc(N3C[C@H](CNC(C)=O)OC3=O)cc2F)CC1,1,1,4,4,4,4,2,4,4,2,2
CN[C@H](CC(C)C)C(=O)N[C@H]1C(=O)N[C@@H](CC(N)=O)C(=O)N[C@H]2C(=O)N[C@H]3C(=O)N[C@H](C(=O)N[C@H](C(=O)O)c4cc(O)cc(O)c4-c4cc3ccc4O)[C@H](O)c3ccc(c(Cl)c3)Oc3cc2cc(c3O[C@@H]2O[C@H](CO)[C@@H](O)[C@H](O)[C@H]2O[C@H]2C[C@](C)(N)[C@H](O)[C@H](C)O2)Oc2ccc(cc2Cl)[C@H]1O [VANCOMYCIN],0.12,–,–,2,–,–,> 32,–,–,1,–
CC(=O)NC[C@H]1CN(c2ccc(N3CCC(=C/C=N/O)CC3)c(F)c2)C(=O)O1,2,1,8,4,4,8,4,4,8,4,4
CC(=O)NC[C@H]1CN(c2ccc(N3CCC(=CC(C)OC(C)=O)CC3)c(F)c2)C(=O)O1 (some centres not stated),0.25,2,16,8,8,16,4,8,16,8,8
CC(=O)C=C1CCN(c2ccc(N3C[C@H](CNC(C)=O)OC3=O)cc2F)CC1,0.25,1,16,16,16,16,8,16,8,8,8
CC(=O)NC[C@H]1CN(c2ccc(N3CCC(=Cc4cc(-c5cccs5)no4)CC3)c(F)c2)C(=O)O1,2,4,16,16,16,16,16,16,32,16,8
CC(=O)NC[C@H]1CN(c2ccc(N3CCC(=C/C(C)=N/O)CC3)c(F)c2)C(=O)O1,1,1,8,4,4,8,4,4,8,4,4
CC(=O)NC[C@H]1CN(c2ccc(N3CC/C(=C/C#N)C3)c(F)c2)C(=O)O1,–,0.5,0.5,–,–,–,1,–,0.5,1,–
CC(=O)NC[C@H]1CN(c2ccc(N3CCC(=C(C)C#N)CC3)c(F)c2)C(=O)O1,0.5,0.5,2,2,2,2,1,2,2,2,2
CC(=O)NC[C@H]1CN(c2ccc(N3CCC(=CC(=O)[O-])CC3)c(F)c2)C(=O)O1.[Na+],2,1,8,8,4,8,8,8,8,4,1
CO/N=C/C=C1CCN(c2ccc(N3C[C@H](CNC(C)=O)OC3=O)cc2F)CC1,1,1,4,4,4,8,4,2,8,4,2
CC(=O)NC[C@H]1CN(c2ccc(N3CCC(=CC=O)CC3)c(F)c2)C(=O)O1,2,1,4,8,4,8,8,8,8,4,2
CC(=O)NC[C@H]1CN(c2ccc(N3CCC(=C(C#N)C#N)C3)c(F)c2)C(=O)O1,–,4,8,–,–,–,16,–,8,16,4
CCOC(=O)C=C1CCN(c2ccc(N3C[C@H](CNC(C)=O)OC3=O)cc2F)CC1,2,4,8,8,8,16,8,8,16,8,8
CO/N=C(\C)C=C1CCN(c2ccc(N3C[C@H](CNC(C)=O)OC3=O)cc2F)CC1,2,8,16,8,8,16,4,8,16,8,8
